No end group written: not given here.

The target of data set [1] is T1, recombinant IKKβ (Homo sapiens, UniProt O14920).
T1 sequence (O14920 1-756): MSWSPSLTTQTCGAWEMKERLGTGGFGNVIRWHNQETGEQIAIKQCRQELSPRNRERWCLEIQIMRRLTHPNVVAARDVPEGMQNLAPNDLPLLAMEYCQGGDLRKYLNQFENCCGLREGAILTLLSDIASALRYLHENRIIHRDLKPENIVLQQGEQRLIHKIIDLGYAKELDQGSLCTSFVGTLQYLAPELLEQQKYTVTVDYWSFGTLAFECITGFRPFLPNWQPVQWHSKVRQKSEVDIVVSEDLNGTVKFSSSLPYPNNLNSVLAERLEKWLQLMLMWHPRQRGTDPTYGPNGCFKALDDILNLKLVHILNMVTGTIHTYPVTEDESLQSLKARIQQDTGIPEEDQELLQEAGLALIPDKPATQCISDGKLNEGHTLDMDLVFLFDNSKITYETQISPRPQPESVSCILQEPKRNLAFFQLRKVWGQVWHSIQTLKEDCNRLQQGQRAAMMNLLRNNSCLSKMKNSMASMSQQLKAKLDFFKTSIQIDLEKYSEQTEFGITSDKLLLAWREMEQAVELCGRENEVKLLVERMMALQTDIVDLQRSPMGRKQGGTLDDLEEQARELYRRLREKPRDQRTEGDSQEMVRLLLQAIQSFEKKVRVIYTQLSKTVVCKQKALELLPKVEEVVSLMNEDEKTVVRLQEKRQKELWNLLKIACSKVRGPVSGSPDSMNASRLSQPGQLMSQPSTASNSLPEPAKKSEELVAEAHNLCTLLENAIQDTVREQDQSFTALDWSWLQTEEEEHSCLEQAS
As to the kind of experiment: LANCE Ultra TR-FRET kinase assay, recombinant IKKβ. Type of data set: biochemical. The essentials:
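Purified recombinant IKKβ (1 nM) in Hepes pH 7.4 buffer with MgCl₂, EGTA, DTT and Tween-20; 50 nM ULight-IκBα peptide substrate; 1.25 μM ATP. Runs 1 h at room temperature, then stopped with 20 mM EDTA plus 2 nM Eu-labelled phospho-specific antibody for TR-FRET. Activity is % of solvent control, 3–4 experiments in triplicate.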

In data set [2] the target is T2, RXRα (Homo sapiens, UniProt P19793).
T2 sequence (P19793 1-462): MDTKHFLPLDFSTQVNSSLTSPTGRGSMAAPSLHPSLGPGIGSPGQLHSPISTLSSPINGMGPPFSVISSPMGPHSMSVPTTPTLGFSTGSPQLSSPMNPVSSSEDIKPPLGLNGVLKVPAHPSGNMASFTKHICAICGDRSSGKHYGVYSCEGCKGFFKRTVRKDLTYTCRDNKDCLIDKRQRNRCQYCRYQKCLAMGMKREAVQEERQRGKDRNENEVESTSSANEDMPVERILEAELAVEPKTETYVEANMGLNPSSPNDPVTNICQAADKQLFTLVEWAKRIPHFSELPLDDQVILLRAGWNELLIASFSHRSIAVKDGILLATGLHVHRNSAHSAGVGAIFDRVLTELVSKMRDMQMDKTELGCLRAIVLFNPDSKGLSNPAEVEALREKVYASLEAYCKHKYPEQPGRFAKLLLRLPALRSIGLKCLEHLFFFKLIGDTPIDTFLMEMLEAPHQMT
The experiment in a line: Gal4-RXRα transactivation assay in HEK-293-luciferase reporter cells. Type of data set: cell-based. For orientation: Reporter assays use an easily measured gene product as a stand-in for the process of interest.

Data set [3] addresses T3, GST-RXRα LBD with D22 coactivator peptide (Homo sapiens, UniProt P19793).
T3 sequence (P19793 227-458 limits assumed): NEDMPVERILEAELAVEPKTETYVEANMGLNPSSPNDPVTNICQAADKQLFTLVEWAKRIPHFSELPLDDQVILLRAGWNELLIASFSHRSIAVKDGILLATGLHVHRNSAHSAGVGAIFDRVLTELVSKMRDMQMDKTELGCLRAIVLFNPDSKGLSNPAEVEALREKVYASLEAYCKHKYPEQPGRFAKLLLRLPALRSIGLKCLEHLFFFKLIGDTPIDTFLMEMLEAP
The experiment in a line: TR-FRET RXR LBD-coactivator peptide recruitment assay, D22 peptide. Type of data set: biochemical. Conditions: in combination with a low concentration of CD3254 agonist (Figure S2). The essentials: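 5 nM GST-RXRα LBD incubated at room temperature with 150 nM fluorescein-D22 peptide in 25 mM Hepes pH 7.4, 100 mM NaCl, 0.025% BSA, 5% glycerol, 0.005% Tween-20, 2.5 mM DTT. Ligand or DMSO (≤1%) added; 2 nM Tb-anti-GST antibody for detection. After 4 h, TR-FRET read at 495 and 520 nm. The 520/495 ratio was expressed as Delta F% against controls lacking GST-RXRα.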
A general note: In TR-FRET formats the signal depends on donor and acceptor labels being close together.

Data set [4] has as its system Jurkat T cells. The experiment in a line: CellTiter-GLO cell viability/proliferation assay. Conditions: 4 μM, 24 h (Table 1). For orientation: In ATP-based viability assays light output follows the ATP content of the culture.
For data set [5], the target named is T4, recombinant IKKα (Homo sapiens, UniProt O15111).
T4 sequence (O15111 1-745): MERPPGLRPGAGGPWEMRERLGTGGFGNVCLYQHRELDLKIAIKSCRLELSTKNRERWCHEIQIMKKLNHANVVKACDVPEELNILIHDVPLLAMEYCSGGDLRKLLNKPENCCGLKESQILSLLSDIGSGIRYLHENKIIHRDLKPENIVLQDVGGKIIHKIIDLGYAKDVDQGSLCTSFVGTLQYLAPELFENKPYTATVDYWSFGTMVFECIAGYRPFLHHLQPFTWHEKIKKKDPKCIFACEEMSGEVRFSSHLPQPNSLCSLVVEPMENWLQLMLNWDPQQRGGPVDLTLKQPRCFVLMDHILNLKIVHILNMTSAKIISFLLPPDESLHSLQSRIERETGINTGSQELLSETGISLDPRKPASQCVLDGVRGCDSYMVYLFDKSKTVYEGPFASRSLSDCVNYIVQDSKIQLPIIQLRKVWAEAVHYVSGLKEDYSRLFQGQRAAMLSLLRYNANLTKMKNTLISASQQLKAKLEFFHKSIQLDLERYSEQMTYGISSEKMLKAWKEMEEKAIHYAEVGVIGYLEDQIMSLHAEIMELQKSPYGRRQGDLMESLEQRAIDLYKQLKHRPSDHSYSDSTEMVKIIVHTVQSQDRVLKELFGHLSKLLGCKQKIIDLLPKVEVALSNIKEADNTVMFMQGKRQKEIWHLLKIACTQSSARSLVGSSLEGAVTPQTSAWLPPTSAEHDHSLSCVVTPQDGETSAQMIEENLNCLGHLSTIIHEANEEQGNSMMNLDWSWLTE
The experiment in a line: LANCE Ultra TR-FRET kinase assay, recombinant IKKα. The data set is classed as biochemical. The following applies: 20 μM AdAr; ATP near apparent Km; vs solvent control; ± SD, 3–4 experiments. The essentials: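 Reaction stopped with 20 mM EDTA plus 2 nM Eu-labelled phospho-specific antibody. TR-FRET (ex 340 nm; 615/665 nm) read 2 h later. Counts normalized; inhibition relative to solvent control; triplicates.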

The target of data set [6] is T5, recombinant IKKε (Homo sapiens, UniProt Q14164).
T5 sequence (Q14164 1-716): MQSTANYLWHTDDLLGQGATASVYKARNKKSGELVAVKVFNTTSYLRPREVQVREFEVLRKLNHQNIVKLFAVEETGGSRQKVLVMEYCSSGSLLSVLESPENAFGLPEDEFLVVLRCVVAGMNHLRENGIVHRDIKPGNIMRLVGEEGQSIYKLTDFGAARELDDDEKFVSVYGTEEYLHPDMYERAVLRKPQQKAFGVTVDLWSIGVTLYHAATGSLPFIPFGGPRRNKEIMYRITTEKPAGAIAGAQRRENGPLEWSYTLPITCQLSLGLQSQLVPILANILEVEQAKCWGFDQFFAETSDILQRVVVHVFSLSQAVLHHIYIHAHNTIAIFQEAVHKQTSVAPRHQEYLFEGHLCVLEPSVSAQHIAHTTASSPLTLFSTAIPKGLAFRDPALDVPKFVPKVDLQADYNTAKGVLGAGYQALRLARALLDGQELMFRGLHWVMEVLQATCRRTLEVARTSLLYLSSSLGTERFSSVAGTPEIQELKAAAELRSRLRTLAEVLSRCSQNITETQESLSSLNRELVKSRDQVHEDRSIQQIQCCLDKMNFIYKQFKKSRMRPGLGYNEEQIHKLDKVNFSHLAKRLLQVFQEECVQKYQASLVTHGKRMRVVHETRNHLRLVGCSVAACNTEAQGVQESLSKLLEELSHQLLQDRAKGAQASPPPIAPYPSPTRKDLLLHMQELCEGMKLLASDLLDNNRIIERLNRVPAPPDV
As to the kind of experiment: LANCE Ultra TR-FRET kinase assay, recombinant IKKε. The following applies: 20 μM AdAr; ATP near apparent Km; vs solvent control; ± SD, 3–4 experiments. Type of data set: biochemical. The essentials: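 Recombinant IKKε enzyme, 2 nM final, in Hepes pH 7.4 kinase buffer (10 mM MgCl₂, 1 mM EGTA, 2 mM DTT, 0.01% Tween-20). Substrate was 50 nM ULight-rpS6, with 5 μM ATP, run 2 h at room temperature. The reaction was quenched with 20 mM EDTA containing 2 nM Eu-anti-phospho antibody. After 2 h, TR-FRET was read at 615 and 665 nm (340 nm excitation). Percent inhibition was taken versus solvent control; triplicate points.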

The target in data set [7] is GST-RXRα LBD. As to the kind of experiment: AlphaScreen or HTRF.

Take `Cc1cc(O)c(C23CC4CC(CC(C4)C2)C3)cc1-c1ccc2cc(C(=O)O)ccc2c1Cl` [4a]: the “potency against IKKβ relative to MX781 3 (times more potent)” value in data set [1] (ratio of IC50 values) is listed as “about 2.5 times”. The “inhibition in Gal4-RXRα transactivation assay, antagonist mode” value in data set [2] (100 nM CD3254 plus 4 μM AdAr) was determined as 30%. In addition, in data set [3], the “inhibition of RXRα LBD/D22 binding stimulated by CD3254” value (from here on “inhibition … by CD3254”) was 25%. The “inhibition of Jurkat cell viability” value in data set [4] was greater than 85%.
With `O=C(O)c1ccc(-c2cnc(-c3ccc(O)c(C45CC6CC(CC(C6)C4)C5)c3)s2)cc1` [8a, 4-[2-(3-Adamantan-1-yl-4-hydroxyphenyl)thiazol-5-yl]benzoic Acid], the “inhibition of Jurkat cell viability” value in data set [4] is recorded as greater than 85%.
As to “(E)-3-[2-(3-Acetamidopropoxy)-3-(adamant-1-yl)-4-hydroxybiphenyl-4-yl]acrylic Acid [2c]”, the “% Inhibition of IKK activity IKKα” value in data set [5] is 5.0 ± 4.9%. Also, in data set [1] (20 μM AdAr, ATP near apparent Km, vs solvent control, ± SD, 3–4 experiments), the “% Inhibition of IKK activity IKKβ” value came to 0%. Further, in data set [6], the “% Inhibition of IKK activity IKKε” value worked out at 14.4 ± 4.1%.
For the molecule `Cc1cc(O)c(C23CC4CC(CC(C4)C2)C3)cc1-c1ccc(CC(=O)O)cc1Cl` [6a], the “inhibition … by CD3254” value in data set [3] was determined as 25%.
In the case of `COCCOCOc1ccc(-c2ncc(-c3ccc(C(=O)O)cc3)s2)cc1C12CC3CC(CC(C3)C1)C2` [8c, 4-[2-(3-Adamantan-1-yl-4-[(2-methoxyethoxy)methoxy]phenyl)thiazol-5-yl]benzoic Acid], the “Gal4-RXRα transactivation, % of the maximum activity observed with control rexinoid CD3254” value in data set [2] (4 μM AdAr, CD3254 1 μM) is recorded as ~ 20%. Also, the “RXR Profile Agonist (fold induction of RXRα activity)” value in data set [2] (AdArs 4 μM, positive control CD3254 1 μM, vs solvent control cells) was 3 fold induction.
As for `CCCCCOc1cc2c(cc1-c1cc(/C=C/C(=O)O)ccc1O)C(C)(C)CCC2(C)C` [34, UVI3003, reference compound], the “inhibition … by CD3254” value in data set [3] is listed as “complete inhibition”.

B1: biotinylated SRC-1-676-700 peptide (peptide)
peptide: CPSSHSSLTERHKILHRLLQEGSPSK
modifications: biotin on the added C-terminal lysine (-K-biotin)
In data set [7], B1 yielded a Delta F% (ligand: 4a) of 53%, a Delta F% (ligand: 4b) of 187%, a Delta F% (ligand: 5a) of 373% and a Delta F% (ligand: 5b) of 437%. Also, in data set [7], the Delta F% (ligand: 5c) worked out at 152%, the Delta F% (ligand: 6a) worked out at 81%, the Delta F% (ligand: 6b) is 422% and the Delta F% (ligand: 7a) was 162%. In data set [7], this molecule displayed a Delta F% (ligand: 8a) of 183%, a Delta F% (ligand: 8b) of 117%, a Delta F% (ligand: 8c) of 159% and a Delta F% (ligand: 9a) of 116%. In data set [7], the Delta F% (ligand: 9b) amounted to 106%, the Delta F% (ligand: 9c) amounted to 122%, the Delta F% (ligand: 10a) was 111% and the Delta F% (ligand: 10c) is 172%. In data set [7], this molecule had a Delta F% (ligand: 7d) of 133%, a Delta F% (ligand: 8d) of 115%, a Delta F% (ligand: 9d) of 106% and a Delta F% (ligand: CD3254 33) of 561%. Further, the Delta F% (no ligand) in data set [7] amounted to 148%.

B2: fluorescein labeled D22 coactivator peptide (peptide)
peptide: fluorescein-LPYEGSLLLKLLRAPVEEV
In data set [7], B2 came in with a % inhibition of the CD3254-stimulated interaction (by 4a) of 25%, a % inhibition of the CD3254-stimulated interaction (by 6a) of 25%, a Delta F% (ligand: 4a) of 29% and a Delta F% (ligand: 4b) of 159%. Moreover, in data set [7], the Delta F% (ligand: 5a) stood at 487%, the Delta F% (ligand: 5b) was 654%, the Delta F% (ligand: 5c) came out at 113% and the Delta F% (ligand: 6b) was 214%. In data set [7], this molecule displayed a Delta F% (ligand: 7a) of 156%, a Delta F% (ligand: 7c) of 127%, a Delta F% (ligand: 8a) of 94% and a Delta F% (ligand: 8b) of 113%. In data set [7], the Delta F% (ligand: 8c) came to 133%, the Delta F% (ligand: 9c) is 119%, the Delta F% (ligand: 10a) stood at 102% and the Delta F% (ligand: 10c) stood at 170%. Moreover, in data set [7], the Delta F% (ligand: 9d) came out at 87%, the Delta F% (ligand: CD3254 33) worked out at 416% and the Delta F% (no ligand) is 100%.

Source of the values: PMC6805150 (Bioorganic & medicinal chemistry, 2014).
